Source: ChEMBL document CHEMBL5058577, “EUbOPEN Chemogenomics Library 2 (Multiplex)” (2022)

Tested on: HEK-293T
Assay: Multiplex assay against HEK293T
Assay type: toxicity, cell-based
Conditions: human
Outline: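 Tubulin, mitochondrial-mass and membrane-permeability phenotypes are per cents of healthy-nucleus cells. Cells were gated by CellPathfinder machine learning into Hoechst high-intensity objects or normal cells, normal cells into healthy, pyknosed or fragmented nuclei, and pyknosed cells into mitotic or apoptotic. Before that, live cells stained at seeding with Hoechst33342, BioTracker Green Microtubule Cytoskeleton Dye, MitoTracker Red and Annexin V Alexa Fluor 680 were imaged on a CQ1 microscope at 37°C and 5% CO2 after compound addition.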

[1] = 12 h, 1 µM, compound concentration 1 uM, replicate 1
[2] = 12 h, 1 µM, compound concentration 1 uM, replicate 2
[3] = 12 h, 10 µM, compound concentration 10 uM, replicate 1
[4] = 12 h, 10 µM, compound concentration 10 uM, replicate 2
[5] = 24 h, 1 µM, compound concentration 1 uM, replicate 1
[6] = 24 h, 1 µM, compound concentration 1 uM, replicate 2
[7] = 24 h, 10 µM, compound concentration 10 uM, replicate 1
[8] = 24 h, 10 µM, compound concentration 10 uM, replicate 2
[9] = 48 h, 1 µM, compound concentration 1 uM, replicate 1
[10] = 48 h, 1 µM, compound concentration 1 uM, replicate 2
[11] = 48 h, 10 µM, compound concentration 10 uM, replicate 1
[12] = 48 h, 10 µM, compound concentration 10 uM, replicate 2

For `Br.CS(=O)(=O)Nc1c(O)ccc2c1CCCC2C1=NCCN1` (configuration not stated), the “Population Apoptotic (%)” value [1] was 40%, the “Population Fragmented Nuclei (%)” value [1] was 7% and the “Population Healthy Nuclei (%)” value [1] was 80%. The “Population Hoechst High Intensity Objects (%)” value [1] was 5%, the “Population Membrane Permeable-Phenotype (%)” value [1] was 0% and the “Population Mitochondria Different-Phenotype (%)” value [1] was 45%. For the same molecule, the “Population Mitotic Cells (%)” value [1] was 59%, the “Population Normal (%)” value [1] was 94% and the “Population Pyknosed Nuclei (%)” value [1] was 12%. The “Population Tubulin-Different-Phenotype (%)” value [1] was 26%, the “Total Cell Count” value [1] was 407 and the “Population Apoptotic (%)” value [2] was 43%. For the same molecule, the “Population Fragmented Nuclei (%)” value [2] was 5%, the “Population Healthy Nuclei (%)” value [2] was 81% and the “Population Hoechst High Intensity Objects (%)” value [2] was 8%. The “Population Mitochondria Different-Phenotype (%)” value [2] was 52%, the “Population Mitotic Cells (%)” value [2] was 56% and the “Population Normal (%)” value [2] was 91%. For the same molecule, the “Population Tubulin-Different-Phenotype (%)” value [2] was 18%, the “Total Cell Count” value [2] was 334 and the “Population Apoptotic (%)” value [3] was 48%. For the same molecule, the “Population Fragmented Nuclei (%)” value [3] was 8%, the “Population Healthy Nuclei (%)” value [3] was 76% and the “Population Hoechst High Intensity Objects (%)” value [3] was 12%. For the same molecule, the “Population Membrane Permeable-Phenotype (%)” value [3] was 0%, the “Population Mitochondria Different-Phenotype (%)” value [3] was 60% and the “Population Mitotic Cells (%)” value [3] was 52%. The “Population Normal (%)” value [3] was 87%, the “Population Pyknosed Nuclei (%)” value [3] was 14% and the “Population Tubulin-Different-Phenotype (%)” value [3] was 33%. For the same molecule, the “Total Cell Count” value [3] was 381, the “Population Apoptotic (%)” value [4] was 55% and the “Population Fragmented Nuclei (%)” value [4] was 6%. The “Population Healthy Nuclei (%)” value [4] was 79%, the “Population Hoechst High Intensity Objects (%)” value [4] was 14% and the “Population Mitochondria Different-Phenotype (%)” value [4] was 67%. The “Population Mitotic Cells (%)” value [4] was 44%, the “Population Normal (%)” value [4] was 85% and the “Population Tubulin-Different-Phenotype (%)” value [4] was 26%. For the same molecule, the “Total Cell Count” value [4] was 292, the “Population Apoptotic (%)” value [5] was 38% and the “Population Fragmented Nuclei (%)” value [5] was 10%. For the same molecule, the “Population Healthy Nuclei (%)” value [5] was 79%, the “Population Hoechst High Intensity Objects (%)” value [5] was 5% and the “Population Membrane Permeable-Phenotype (%)” value [5] was 1%. For the same molecule, the “Population Mitochondria Different-Phenotype (%)” value [5] was 34%, the “Population Mitotic Cells (%)” value [5] was 61% and the “Population Normal (%)” value [5] was 94%. The “Population Pyknosed Nuclei (%)” value [5] was 10%, the “Population Tubulin-Different-Phenotype (%)” value [5] was 21% and the “Total Cell Count” value [5] was 549. For the same molecule, the “Population Apoptotic (%)” value [6] was 55%, the “Population Fragmented Nuclei (%)” value [6] was 6% and the “Population Healthy Nuclei (%)” value [6] was 80%. For the same molecule, the “Population Hoechst High Intensity Objects (%)” value [6] was 8%, the “Population Membrane Permeable-Phenotype (%)” value [6] was 0% and the “Population Mitochondria Different-Phenotype (%)” value [6] was 41%. For the same molecule, the “Population Mitotic Cells (%)” value [6] was 44%, the “Population Normal (%)” value [6] was 91% and the “Population Pyknosed Nuclei (%)” value [6] was 13%. For the same molecule, the “Population Tubulin-Different-Phenotype (%)” value [6] was 17%, the “Total Cell Count” value [6] was 387 and the “Population Apoptotic (%)” value [7] was 30%. For the same molecule, the “Population Fragmented Nuclei (%)” value [7] was 11%, the “Population Healthy Nuclei (%)” value [7] was 75% and the “Population Hoechst High Intensity Objects (%)” value [7] was 6%. For the same molecule, the “Population Membrane Permeable-Phenotype (%)” value [7] was 0%, the “Population Mitochondria Different-Phenotype (%)” value [7] was 40% and the “Population Mitotic Cells (%)” value [7] was 69%. For the same molecule, the “Population Normal (%)” value [7] was 93%, the “Population Pyknosed Nuclei (%)” value [7] was 12% and the “Population Tubulin-Different-Phenotype (%)” value [7] was 23%. The “Total Cell Count” value [7] was 451, the “Population Apoptotic (%)” value [8] was 34% and the “Population Healthy Nuclei (%)” value [8] was 77%. For the same molecule, the “Population Hoechst High Intensity Objects (%)” value [8] was 11%, the “Population Mitochondria Different-Phenotype (%)” value [8] was 46% and the “Population Mitotic Cells (%)” value [8] was 65%. The “Population Normal (%)” value [8] was 88%, the “Population Pyknosed Nuclei (%)” value [8] was 10% and the “Population Tubulin-Different-Phenotype (%)” value [8] was 21%. The “Total Cell Count” value [8] was 377, the “Population Apoptotic (%)” value [9] was 12% and the “Population Fragmented Nuclei (%)” value [9] was 14%. For the same molecule, the “Population Healthy Nuclei (%)” value [9] was 78%, the “Population Hoechst High Intensity Objects (%)” value [9] was 4% and the “Population Membrane Permeable-Phenotype (%)” value [9] was 0%. For the same molecule, the “Population Mitochondria Different-Phenotype (%)” value [9] was 20%, the “Population Mitotic Cells (%)” value [9] was 87% and the “Population Normal (%)” value [9] was 95%. The “Population Pyknosed Nuclei (%)” value [9] was 7%, the “Population Tubulin-Different-Phenotype (%)” value [9] was 14% and the “Total Cell Count” value [9] was 859. The “Population Apoptotic (%)” value [10] was 29%, the “Population Fragmented Nuclei (%)” value [10] was 11% and the “Population Hoechst High Intensity Objects (%)” value [10] was 6%. For the same molecule, the “Population Mitochondria Different-Phenotype (%)” value [10] was 22%, the “Population Mitotic Cells (%)” value [10] was 70% and the “Population Normal (%)” value [10] was 93%. The “Population Pyknosed Nuclei (%)” value [10] was 9%, the “Population Tubulin-Different-Phenotype (%)” value [10] was 12% and the “Total Cell Count” value [10] was 532. For the same molecule, the “Population Apoptotic (%)” value [11] was 34%, the “Population Fragmented Nuclei (%)” value [11] was 16% and the “Population Healthy Nuclei (%)” value [11] was 76%. For the same molecule, the “Population Hoechst High Intensity Objects (%)” value [11] was 4%, the “Population Membrane Permeable-Phenotype (%)” value [11] was 1% and the “Population Mitochondria Different-Phenotype (%)” value [11] was 22%. For the same molecule, the “Population Mitotic Cells (%)” value [11] was 65%, the “Population Normal (%)” value [11] was 95% and the “Population Pyknosed Nuclei (%)” value [11] was 6%. For the same molecule, the “Population Tubulin-Different-Phenotype (%)” value [11] was 12%, the “Total Cell Count” value [11] was 671 and the “Population Apoptotic (%)” value [12] was 48%. The “Population Fragmented Nuclei (%)” value [12] was 14%, the “Population Healthy Nuclei (%)” value [12] was 79% and the “Population Membrane Permeable-Phenotype (%)” value [12] was 0%. The “Population Mitochondria Different-Phenotype (%)” value [12] was 27%, the “Population Mitotic Cells (%)” value [12] was 51% and the “Population Pyknosed Nuclei (%)” value [12] was 5%. For the same molecule, the “Population Tubulin-Different-Phenotype (%)” value [12] was 11% and the “Total Cell Count” value [12] was 584.
